Source: ChEMBL document CHEMBL1131017, “Synthesis and evaluation of peptidyl Michael acceptors that inactivate human rhinovirus 3C protease and inhibit virus replication” (J Med Chem, 1998)
≈ marks a conversion by molar mass, not a printed value. Non-standard residues stand in square brackets, D forms with d. Residues, ends and D or L forms follow the SMILES beside them. ξ: configuration not given here. *: point of attachment. X1 = COC(=O)/C=C/[C@H](CCC(N)=O)N*; ξE = NC(CCC(=O)O)C(=O)O; Boc = CC(C)(C)OC(=O)*; OtBu = CC(C)(C)O*

Assays:
[1] = target: T1, Human rhinovirus A protease (Human rhinovirus sp.) (UniProt Q4U254); assay: Percent inhibition of HRV-14 3C protease was measured at a concentration of 1 ug/mL
T1 sequence (whole entry): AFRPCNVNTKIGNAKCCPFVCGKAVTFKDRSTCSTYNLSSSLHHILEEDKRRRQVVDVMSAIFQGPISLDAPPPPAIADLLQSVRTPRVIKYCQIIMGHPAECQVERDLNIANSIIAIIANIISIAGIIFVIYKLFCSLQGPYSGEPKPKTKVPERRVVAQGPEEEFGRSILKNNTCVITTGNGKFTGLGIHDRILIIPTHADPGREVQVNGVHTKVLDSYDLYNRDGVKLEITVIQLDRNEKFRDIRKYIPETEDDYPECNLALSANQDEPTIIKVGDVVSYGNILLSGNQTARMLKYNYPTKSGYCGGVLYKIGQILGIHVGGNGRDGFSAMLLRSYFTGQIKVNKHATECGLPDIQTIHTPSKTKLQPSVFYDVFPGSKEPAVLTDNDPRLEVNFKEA

HeLa = assay: Antiviral activity measured in cell culture assay, inhibiting plaque formation by 50% at subumolar concentrations.; format: functional, cell-based; conditions: Homo sapiens
In short: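 HeLa monolayers (confluent) were infected with HRV-14 at 100 PFU/plate. After 30 min adsorption they were overlaid with maintenance medium containing 0.5% agarose plus compound at various concentrations, then held 48 h at 35 °C. Cells were formalin-fixed and crystal violet-stained. Duplicate plaque counts were converted to percent of control and the IC50 interpolated. Runs were repeated 2–3 times, the highest interpolated IC50 reported, and enviroxime was included as control.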

[2] = target: T1, Human rhinovirus A protease (Human rhinovirus sp.); assay: Percent inhibition of HRV-14 3C protease was measured at a concentration of 100 ug/mL(average of duplicates which agreed within +/- 10%)
[3] = target: T1, Human rhinovirus A protease (Human rhinovirus sp.); assay: Percent inhibition of HRV-14 3C protease was measured at a concentration of 5 ug/mL (average of duplicates which agreed within +/- 10%)

COC(=O)/C=C/[C@H](CCC(N)=O)NC(=O)[C@H](Cc1ccccc1)NC(=O)[C@H](CC(C)C)NC(=O)[C@@H](NC(=O)OCc1ccccc1)C(C)C
inhibition [1]: 100% | IC50 (HeLa): 0.93 mg/L (≈ 1.37 µM)

CCOC(=O)/C=C/C(CCC(N)=O)NC(=O)OC(C)(C)C (stereo not given)
IC50 (HeLa): > 10 mg/L | inhibition [2]: 27%

CCOC(=O)/C=C/C(CCC(N)=O)NC(=O)C(Cc1ccccc1)NC(=O)OC(C)(C)C (stereo not given)
IC50 (HeLa): > 10 mg/L | inhibition [2]: 39%

COC(=O)/C=C/[C@H](CCC(N)=O)NC(=O)[C@H](Cc1ccccc1)NC(=O)[C@H](CC(C)C)NC(=O)[C@@H](NC(=O)C(CCC(=O)OC(C)(C)C)NC(=O)OC(C)(C)C)C(C)C (stereo not given in full) (Boc-[ξE](OtBu)VLF-X1)
inhibition [1]: 100% | IC50 (HeLa): 4.5 mg/L (≈ 5.42 µM)

CC(C)C[C@H](NC(=O)[C@@H](NC(=O)OC(C)(C)C)C(C)C)C(=O)N[C@@H](Cc1ccccc1)C(=O)N[C@H](/C=C/C(=O)O)CCC(N)=O
inhibition [1]: 43% | IC50 (HeLa): > 10 mg/L

COC(=O)/C=C/C(CCC(N)=O)NC(=O)C(Cc1ccccc1)NC(=O)OC(C)(C)C (stereo not given)
IC50 (HeLa): > 10 mg/L | inhibition [2]: 42%

CCOC(=O)/C=C/[C@H](CCC(N)=O)NC(=O)[C@H](Cc1ccccc1)NC(=O)[C@H](CC(C)C)NC(=O)[C@@H](NC(=O)OC(C)(C)C)C(C)C
inhibition [1]: 100% | IC50 (HeLa): 0.41 mg/L (≈ 0.621 µM)

COC(=O)/C=C/[C@H](CCC(N)=O)NC(=O)[C@H](Cc1ccccc1)NC(=O)[C@H](CC(C)C)NC(=O)[C@@H](NC(=O)OC(C)(C)C)C(C)C
inhibition [1]: 100% | IC50 (HeLa): 0.74 mg/L (≈ 1.15 µM)

CCOC(=O)/C=C/C(CCC(N)=O)NC(=O)OCc1ccccc1 (stereo not given)
IC50 (HeLa): > 10 mg/L | inhibition [2]: 18%

COC(=O)/C=C/C(CCC(N)=O)NC(=O)C(Cc1ccccc1)NC(=O)OCc1ccccc1 (stereo not given)
inhibition [3]: 51% | IC50 (HeLa): 3.2 mg/L (≈ 6.84 µM)

COC(=O)/C=C/[C@H](CCC(N)=O)NC(=O)[C@H](Cc1ccccc1)NC(=O)[C@H](CC(C)C)NC(=O)[C@@H](NC(=O)[C@@H](N)CCC(=O)O)C(C)C
IC50 (HeLa): > 10 mg/L

COC(=O)/C=C/[C@H](CCC(N)=O)NC(=O)[C@H](Cc1ccccc1)NC(=O)[C@H](CC(C)C)NC(=O)[C@H](NC(=O)[C@@H](N)CCC(=O)O)C(C)C
inhibition [1]: 100%

COC(=O)/C=C/C(CCC(N)=O)NC(=O)OC(C)(C)C (stereo not given)
inhibition [2]: 18%

NC(=O)CCC(/C=C/S(=O)(=O)c1ccccc1)NC(=O)C(Cc1ccccc1)NC(=O)OCc1ccccc1 (stereo not given)
IC50 (HeLa): > 10 mg/L | inhibition [2]: 42%
